Test results from PubChem BioAssay.
Results filed as inconclusive are left out. Calls of active or inactive are those of the source.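 The calls were made as follows, unless noted: active = inhibition over a set limit, the all-compound mean plus 3 SD, in both replicate runs; inconclusive = over that limit in just one replicate run; inactive = at or under that limit in both runs.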

How the values were obtained:
[1] = OD615 S. cerevisiae growth inhibition, permissive medium, pilot counter-assay, permissive growth control for S. cerevisiae lifespan shortening project (AID 705;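 active = growth inhibition above 25% in both replicates, a cutoff set 3 SD above the mean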); details: OD615, 24 h, at 10 µM, stronger effect = higher value
Outline: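 System: engineered DeaD yeast; Medium: permissive raffinose/galactose medium; Compound dosing: 10 µM single dose, 0.25% DMSO; Incubation: 4 h cell pre-growth, 24 h exposure at 30 °C; Technique: OD at 615 nm; Evaluation: growth inhibition from lowered OD615 after 24 h.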

[2] = Restrictive medium S. cerevisiae growth inhibition, OD615, pilot screen of yeast lifespan reduction project, restrictive growth control (AID 706;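 active = growth inhibition above a set limit, 3 SD over mean compound inhibition, in both replicates, cut at about 43% in these data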;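 also: modified DeaD lifespan yeast strain shifted to restrictive glucose medium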); details: OD615, 48 h, at 10 µM, stronger effect = higher value
Outline: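 Material: modified S. cerevisiae; buffer or medium: CSMM-D glucose medium; doses: one concentration, 10 µM final, 0.25% DMSO; incubation: 48 h compound exposure at 30 °C; detection: optical density at 615 nm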

[3] = viability gain of MRP-1-high H69AR cells under doxorubicin, pilot screen, MRP-1 activator project, CellTiter-Glo, duplicate (AID 807;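 active = viability increase at or above a cutoff of the median across tested compounds plus 3 SD, cut at about 8.5% in these data, passing the limit was not always enough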;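 also: compound pretreatment 18-22 h then 72 h combined with doxorubicin; 0% = doxorubicin alone and 100% = vehicle without doxorubicin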); details: H69AR viability with doxorubicin, CellTiter-Glo luminescence; at 10 µM; stronger effect = higher value
[4] = growth suppression of beta-catenin knockout HCT116, pilot screen, human colon tumor cells (AID 823;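 active = cell viability at or below a set limit in both duplicate runs, the limit being the all-compound median minus 4 SD, cut at about 23% in these data, passing the limit was not always enough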;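 also: 0% = wells killed by 20 µM Hyamine and 100% = untreated DMSO cell wells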); details: CellTiter-Glo, 60 h, at 10 µM, stronger effect = lower value
[5] = growth suppression of PTEN-deleted HCT116, pilot screen, cell-based, HCT116 clonal line, CellTiter-Glo (AID 824;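 active = viability at or below 27.92% in each of two runs, the all-compound median minus 4 SD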;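 also: 0% = 20 µM Hyamine control and 100% = vehicle cell control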); details: 60 h, at 10 µM, stronger effect = lower value
[6] = inhibitors of the yeast RAM network, pilot screen, dse1pr::URA3 reporter, 5-FOA selection (AID 869);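 also: 0% = DMSO wells with no growth and 100% = 10 µM 1-NA-PP1 with full growth; RAM network block rescues cells from 5-FOA so hits raise OD615 growth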; details: S. cerevisiae dse1pr::URA3 5-FOA growth, OD615, 2 d; at 10 µM; stronger effect = higher value; strain carries analog-sensitive mutant Cbk1 kinase
[7] = RAM signaling pathway blockade in yeast – S. cerevisiae, Pdr1DBD-CYC8 efflux-inhibited sensitized strain, primary screen (AID 1298;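 active = RAM network inhibition above 8.4% in each of two replicates, 3 SD over the compound average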;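 also: 0% = DMSO untreated cells without growth and 100% = 10 µM 1-NA-PP1 full growth; higher means more yeast growth rescued from 5-FOA killing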); details: S. cerevisiae cbk1-as DSE1-URA3 strain, 5-FOA growth OD615, 2 d; at 50 µM; stronger effect = higher value

O=C(NCCCN1CCOCC1)c1cc(-c2ccc3c(c2)OCO3)nc2ccccc12
inactive: growth inhibition [1] -19.7% | growth inhibition [2] -7.51% | viability increase [3] -3.78% | viability [4] 92.8% | viability [5] 89.3% | inhibition [6] 1.26% | RAM network inhibition [7] 7.64%

COC(=O)c1c(C(=O)OC)c2n(c1C)Cc1ccccc1C2
inactive: growth inhibition [1] -4.47% | growth inhibition [2] -1.14% | viability increase [3] -1.39% | viability [4] 86.6% | viability [5] 90.2% | inhibition [6] 1.85% | RAM network inhibition [7] 1.43%

Cc1cc(NC(=O)CSc2nc3c(c(=O)n2-c2ccccc2)SC(C)C3)no1 (configuration not stated)
inactive: growth inhibition [1] -3.02% | growth inhibition [2] -11.7% | viability increase [3] -2.58% | viability [4] 93% | viability [5] 91.2% | inhibition [6] 4.66% | RAM network inhibition [7] 1.22%

COc1ccc(-c2nc(CNS(=O)(=O)c3cc(OC)ccc3OC)cs2)cc1
inactive: growth inhibition [1] 2.43% | growth inhibition [2] 5.36% | viability increase [3] -1.76% | viability [4] 92% | viability [5] 89.7% | inhibition [6] 0.53% | RAM network inhibition [7] 5.82%

CC(=O)c1cccc(NC2c3ccccc3C(=O)N2Cc2ccc3c(c2)OCO3)c1 (configuration not stated)
inactive: growth inhibition [1] -2.94% | growth inhibition [2] 7.7% | viability increase [3] -2.61% | viability [4] 92.7% | viability [5] 79.6% | inhibition [6] 2.9% | RAM network inhibition [7] 2.2%

CCCCS(=O)CC(CS(=O)CCCC)OC(=O)c1ccccc1 (configuration not stated)
inactive: growth inhibition [1] 4.33% | growth inhibition [2] 5.83% | viability increase [3] -1.89% | viability [4] 102% | viability [5] 96.1% | inhibition [6] 0.405% | RAM network inhibition [7] 2.4%

Cc1ccc(OCCNC(=O)c2ccco2)cc1C
inactive: growth inhibition [1] 0.475% | growth inhibition [2] -5.61% | viability increase [3] -1.46% | viability [4] 102% | viability [5] 101% | inhibition [6] 1.63% | RAM network inhibition [7] -1.46%

Cc1ccccc1C(=O)OCn1nnc2ccccc2c1=O
inactive: growth inhibition [1] -1.86% | growth inhibition [2] -19.1% | viability increase [3] -2.87% | viability [4] 88.9% | viability [5] 93.2% | inhibition [6] 1.44% | RAM network inhibition [7] 2.2%

CCCCn1c(=O)cc(N2CCOCC2)[nH]c1=O
inactive: growth inhibition [1] -16.3% | growth inhibition [2] -20.6% | viability increase [3] 0.83% | viability [4] 99.7% | viability [5] 94.3% | inhibition [6] 1.04% | RAM network inhibition [7] -0.95%

COc1cccc(-n2c(Cc3cc(=O)[nH]c(=O)[nH]3)nnc2SCC(=O)NC2CCCC2)c1
inactive: growth inhibition [1] -6.3% | growth inhibition [2] 8.16% | viability increase [3] -0.03% | viability [4] 101% | viability [5] 101% | inhibition [6] 2.87% | RAM network inhibition [7] -1.25%

CCC(Sc1nc(C)cc(=O)[nH]1)C(=O)Nc1sc2c(c1C#N)CCCC2 (configuration not stated)
inactive: growth inhibition [1] -14% | growth inhibition [2] -12.3% | viability increase [3] -3.49% | viability [4] 92.9% | viability [5] 91.4% | inhibition [6] 2.01% | RAM network inhibition [7] 6.25%

Cc1cc(NC(=O)COn2nnc3ccc(Cl)cc32)no1
inactive: growth inhibition [1] -6.7% | growth inhibition [2] 1.51% | viability increase [3] 1.22% | viability [4] 94.3% | viability [5] 91.2% | inhibition [6] 0.535% | RAM network inhibition [7] 2.19%

COc1ccc(NC(=O)Nc2cccc(C)n2)cc1
inactive: growth inhibition [1] 6.65% | growth inhibition [2] 21.5% | viability increase [3] -1.44% | viability [4] 100% | viability [5] 88.4% | inhibition [6] 0.5% | RAM network inhibition [7] 3.92%

COC(=O)c1sc2ccccc2c1N
inactive: growth inhibition [1] 1.37% | growth inhibition [2] 27.7% | viability increase [3] -3.26% | viability [4] 101% | viability [5] 94.6% | inhibition [6] 0.515% | RAM network inhibition [7] 2.29%

N#Cc1nc(-c2ccccc2F)oc1NCc1ccccc1
inactive: growth inhibition [1] -4.66% | growth inhibition [2] 11.3% | viability increase [3] 1.59% | viability [4] 107% | viability [5] 90.5% | inhibition [6] 1.98% | RAM network inhibition [7] 3.96%

CCOC(=O)N1CCN(c2c(N3CCOCC3)c(=O)c2=O)CC1
inactive: growth inhibition [1] 1.49% | growth inhibition [2] -13.2% | viability increase [3] 0.58% | viability [4] 106% | viability [5] 97.2% | inhibition [6] 2.57% | RAM network inhibition [7] -0.73%

CCCc1nc(N2CCN(C)CC2)c2sc(=S)n(-c3ccccc3)c2n1
inactive: growth inhibition [1] -8.52% | growth inhibition [2] 17.7% | viability increase [3] -2.47% | viability [4] 83.8% | viability [5] 82.6% | inhibition [6] 0.39% | RAM network inhibition [7] 6.13%

Cc1cc(NC(=O)C2CC(c3ccc(F)cc3)=NO2)n(-c2ccccc2)n1 (configuration not stated)
inactive: growth inhibition [1] -12.7% | growth inhibition [2] 2.08% | viability increase [3] 0.96% | viability [4] 97.1% | viability [5] 95.7% | inhibition [6] 1.16% | RAM network inhibition [7] -1.56%

Cc1cc2oc3c(c(=O)c2cc1C)C(c1ccc(C(C)C)cc1)N(CCCN1CCOCC1)C3=O (configuration not stated)
inactive: growth inhibition [1] -7.04% | growth inhibition [2] -2.79% | viability increase [3] -3.45% | viability [4] 95.8% | viability [5] 86.5% | inhibition [6] 1.31% | RAM network inhibition [7] 4.42%

CCN1CCN(Cc2ccc(NC(=O)Nc3ccc(OC)cc3)cc2)CC1
inactive: growth inhibition [1] 5.68% | growth inhibition [2] 1.98% | viability increase [3] 0.19% | viability [4] 104% | viability [5] 108% | inhibition [6] 2.09% | RAM network inhibition [7] 1.09%

C=CCn1c2ccccc2c2nnc(SCN3C(=O)c4ccccc4C3=O)nc21
inactive: growth inhibition [1] 7.65% | viability increase [3] -4.7% | viability [4] 100% | viability [5] 93.7% | inhibition [6] 3.45% | RAM network inhibition [7] 4.65%
active: growth inhibition [2] 48.4%

CCCCSc1nnc(C)c(=O)[nH]1
inactive: growth inhibition [1] -8.76% | growth inhibition [2] -12.2% | viability increase [3] -0.85% | viability [4] 97.6% | viability [5] 102% | inhibition [6] 1.26% | RAM network inhibition [7] 7.32%

O=C(CN1CC(c2ccccc2)CC1=O)Nc1ccc2c(c1)OCO2 (configuration not stated)
inactive: growth inhibition [1] -7.38% | growth inhibition [2] 0.29% | viability increase [3] -1.16% | viability [4] 98% | viability [5] 101% | inhibition [6] 0.205% | RAM network inhibition [7] 1.31%

COc1ccc(OC)c(N(CC(=O)NCc2ccccn2)S(C)(=O)=O)c1
inactive: growth inhibition [1] -0.79% | growth inhibition [2] -6.94% | viability increase [3] -2.27% | viability [4] 98.1% | viability [5] 96.3% | inhibition [6] 1.44% | RAM network inhibition [7] 0.46%

Cc1ccc(-n2nnc3c(=O)n(Cc4ccccc4C)cnc32)cc1
inactive: growth inhibition [1] -4.99% | growth inhibition [2] -6.7% | viability increase [3] -0.53% | viability [4] 102% | viability [5] 100% | inhibition [6] 2.44% | RAM network inhibition [7] 4.84%

O=C(NCC1CCCO1)c1ccc2c(c1)N(Cc1ccccc1)C(=O)CS2=O (configuration not stated)
inactive: growth inhibition [1] -1.31% | growth inhibition [2] 8.91% | viability increase [3] -0.66% | viability [4] 91.2% | viability [5] 88.3% | inhibition [6] 1.06% | RAM network inhibition [7] 0.78%

O=C(Nc1ccc2oc(-c3ccccc3)nc2c1)c1ccncc1
inactive: growth inhibition [1] -2.31% | growth inhibition [2] -10.5% | viability increase [3] 2.36% | viability [4] 79.7% | viability [5] 77.9% | inhibition [6] 0.165% | RAM network inhibition [7] 1.62%

C=CCN1C(=Nc2ccccc2)SC/C1=C\C(=O)OC
inactive: growth inhibition [1] -14.6% | growth inhibition [2] -4.42% | viability increase [3] -2.34% | viability [4] 89% | viability [5] 89.8% | inhibition [6] 0.81% | RAM network inhibition [7] 6.77%

O=C(c1cccc(S(=O)(=O)N2CCOCC2)c1)N1CCOCC1
inactive: growth inhibition [1] -3.56% | growth inhibition [2] -5.11% | viability increase [3] -0.71% | viability [4] 101% | viability [5] 97.9% | inhibition [6] 0.835% | RAM network inhibition [7] 1.18%

CCN(CC)S(=O)(=O)c1ccc(Cl)c(C(=O)NC)c1
inactive: growth inhibition [1] -15.4% | growth inhibition [2] -16.3% | viability increase [3] -0.22% | viability [4] 105% | viability [5] 96.4% | inhibition [6] 0.985% | RAM network inhibition [7] 3.63%

Cc1nc(C)c(C(=O)Nc2cccc(C)c2C)o1
inactive: growth inhibition [1] -5.6% | growth inhibition [2] -15.8% | viability increase [3] -3.05% | viability [4] 109% | viability [5] 90.1% | inhibition [6] 3.58% | RAM network inhibition [7] 1.53%

Cc1cc(C(F)(F)F)n2ncc(C(=O)O)c2n1
inactive: growth inhibition [1] 2.26% | growth inhibition [2] 0.105% | viability increase [3] -0.34% | viability [4] 98.3% | viability [5] 91% | inhibition [6] -0.025% | RAM network inhibition [7] 0.78%

Cc1cccc(NC(=O)CN(C)S(=O)(=O)c2cccc3cccnc23)c1
inactive: growth inhibition [1] 2.15% | growth inhibition [2] -0.265% | viability increase [3] 1.15% | viability [4] 96.5% | viability [5] 96.1% | inhibition [6] 0.01% | RAM network inhibition [7] -0.41%

C=CCc1ccccc1OCC(O)CN1CCN(c2ccccc2OC)CC1 (configuration not stated)
inactive: growth inhibition [1] -21.5% | growth inhibition [2] -25% | viability increase [3] -4.59% | viability [4] 56.3% | viability [5] 63.5% | inhibition [6] 1.39% | RAM network inhibition [7] 4.75%

COCCCNC(=O)Cn1cc2c(n1)CCCCC2
inactive: growth inhibition [1] 3.39% | growth inhibition [2] -2.59% | viability increase [3] 0.05% | viability [4] 104% | viability [5] 106% | inhibition [6] -0.6% | RAM network inhibition [7] 4.53%

Cc1ccc(-c2cc3c(nn2)-c2ccccc2C3=O)cc1
inactive: growth inhibition [1] -17% | growth inhibition [2] -5.93% | viability increase [3] -6.54% | viability [4] 53.4% | viability [5] 49.6% | inhibition [6] 4.56% | RAM network inhibition [7] 7.67%
